In ChEMBL document CHEMBL4229321, “Monoterpenoid Indole Alkaloids from Kopsia officinalis and the Immunosuppressive Activity of Rhazinilam” (J Nat Prod, 2017):
The source made the active and inactive calls. No cut-off for these calls is given here.

What was measured:
T-cell line [1] = experiment: Immunosuppressive activity in human T cells assessed as reduction in anti-CD3/anti-CD28 antibody-induced cell proliferation incubated for 72 hrs by CFSE based flow cytometry; assay type: functional
Summary of the method: (§1)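 Cells (10^6 cells/mL) labelled with 2.5 μM CFSE at 37 °C for 10 min. T cells from healthy donors (95% purity) were activated with plate-bound anti-CD3 (2 μg/mL) plus soluble anti-CD28 (1 μg/mL). Alternatively, PBMCs were mixed with equal numbers of 3000-rad-irradiated allogeneic PBMCs. Cells were cultured with or without drug for 72 h in RPMI 1640 with 10% FBS, and CFSE dilution was read by flow cytometry. Unstimulated cells served as 0% and stimulated untreated cells as 100%. IC50 was calculated from these.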

T-cell line [2] = experiment: Induction of cell cycle arrest in anti-CD3/anti-CD28 antibody-stimulated human T cells assessed as accumulation at S phase at 0.1 uM incubated for 72 hrs by flow cytometry (reference value: 18.1%); assay type: functional
T-cell line [3] = experiment: Effect on anti-CD3/anti-CD28 antibody-induced cell activation in human T cells assessed as effect on CD25 expression at 0.1 uM incubated for 24 hrs by flow cytometry (reference value: 69.1%); assay type: functional
T-cell line [4] = experiment: Effect on anti-CD3/anti-CD28 antibody-induced cell activation in human T cells assessed as effect on CD69 expression at 0.1 uM incubated for 24 hrs by flow cytometry (reference value: 41.2%); assay type: functional
T-cell line [5] = experiment: Effect on anti-CD3/anti-CD28 antibody-induced cell activation in human T cells assessed as effect on CD25 expression at 1 uM incubated for 24 hrs by flow cytometry (reference value: 69.1%); assay type: functional
T-cell line [6] = experiment: Effect on anti-CD3/anti-CD28 antibody-induced cell activation in human T cells assessed as effect on CD25 expression at 0.2 uM incubated for 24 hrs by flow cytometry (reference value: 69.1%); assay type: functional
T-cell line [7] = experiment: Immunosuppressive activity in human T cells assessed as reduction in alloantigen stimulation-induced cell proliferation incubated for 72 hrs by CFSE based flow cytometry; assay type: functional; summary of the method: as §1
T-cell line [8] = experiment: Cytotoxicity in human T cells assessed as reduction in cell viability at 20 to 320 uM incubated for 72 hrs by CCK8 assay; assay type: cell-based
Summary of the method: (§2)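 Naive human T cells or PBMCs (10^6 cells/mL) exposed to 20, 40, 80, 160 or 320 μM or vehicle for 72 h. Viability read by CCK-8 as OD450, with untreated cells set to 100%. Mean ± SEM, n = 5 per group, three independent experiments.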

PBMC = experiment: Cytotoxicity in human PBMC cells assessed as reduction in cell viability at 20 to 320 uM incubated for 72 hrs by CCK8 assay; assay type: cell-based; summary of the method: as §2
T-cell line [9] = experiment: Effect on anti-CD3/anti-CD28 antibody-induced cell activation in human T cells assessed as effect on CD25 expression at 0.2 to 5 uM incubated for 24 hrs by flow cytometry; assay type: functional, cell-based
T-cell line [10] = experiment: Effect on anti-CD3/anti-CD28 antibody-induced cell activation in human T cells assessed as effect on CD69 expression at 0.2 to 5 uM incubated for 24 hrs by flow cytometry; assay type: functional, cell-based
T-cell line [11] = experiment: Induction of cell cycle arrest in anti-CD3/anti-CD28 antibody-stimulated human T cells assessed as accumulation at G0/G1 phase at 0.2 uM incubated for 72 hrs by flow cytometry (reference value: 66.6%); assay type: functional
T-cell line [12] = experiment: Induction of cell cycle arrest in anti-CD3/anti-CD28 antibody-stimulated human T cells assessed as accumulation at S phase at 0.2 uM incubated for 72 hrs by flow cytometry (reference value: 18.1%); assay type: functional
T-cell line [13] = experiment: Induction of cell cycle arrest in anti-CD3/anti-CD28 antibody-stimulated human T cells assessed as accumulation at G2/M phase at 0.2 uM incubated for 72 hrs by flow cytometry (reference value: 15.3%); assay type: functional
T-cell line [14] = experiment: Induction of cell cycle arrest in anti-CD3/anti-CD28 antibody-stimulated human T cells assessed as accumulation at G0/G1 phase at 1 uM incubated for 72 hrs by flow cytometry (reference value: 66.6%); assay type: functional
T-cell line [15] = experiment: Induction of cell cycle arrest in anti-CD3/anti-CD28 antibody-stimulated human T cells assessed as accumulation at S phase at 1 uM incubated for 72 hrs by flow cytometry (reference value: 18.1%); assay type: functional
T-cell line [16] = experiment: Induction of cell cycle arrest in anti-CD3/anti-CD28 antibody-stimulated human T cells assessed as accumulation at G2/M phase at 1 uM incubated for 72 hrs by flow cytometry (reference value: 15.3%); assay type: functional
T-cell line [17] = experiment: Induction of cell cycle arrest in anti-CD3/anti-CD28 antibody-stimulated human T cells assessed as accumulation at G0/G1 phase at 5 uM incubated for 72 hrs by flow cytometry (reference value: 66.6%); assay type: functional
T-cell line [18] = experiment: Induction of cell cycle arrest in anti-CD3/anti-CD28 antibody-stimulated human T cells assessed as accumulation at S phase at 5 uM incubated for 72 hrs by flow cytometry (reference value: 18.1%); assay type: functional
T-cell line [19] = experiment: Induction of cell cycle arrest in anti-CD3/anti-CD28 antibody-stimulated human T cells assessed as accumulation at G2/M phase at 5 uM incubated for 72 hrs by flow cytometry (reference value: 15.3%); assay type: functional
T-cell line [20] = experiment: Inhibition of IL6 production in anti-CD3/anti-CD28 antibody-stimulated human T cells at 0.2 to 5 uM incubated for 48 hrs by ELISA; assay type: functional, cell-based
Summary of the method: (§3)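 Human T cells (10^6 cells/mL) treated with 0.2, 1 or 5 μM drug, LY-294002 (50 μM) or vehicle and activated with anti-CD3 (2 μg/mL) plus soluble anti-CD28 (1 μg/mL) for 48 h. Supernatant IL-6 and IL-17 were quantified by ELISA against recombinant cytokine standard curves. Mean ± SEM, n = 5 per group, three independent experiments.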

T-cell line [21] = experiment: Inhibition of IL17 production in anti-CD3/anti-CD28 antibody-stimulated human T cells at 0.2 to 5 uM incubated for 48 hrs by ELISA; assay type: functional, cell-based; summary of the method: as §3
T-cell line [22] = experiment: Effect on anti-CD3/anti-CD28 antibody-induced cell activation in human T cells assessed as effect on CD25 expression at 5 uM incubated for 24 hrs by flow cytometry (reference value: 69.1%); assay type: functional
T-cell line [23] = experiment: Effect on anti-CD3/anti-CD28 antibody-induced cell activation in human T cells assessed as effect on CD69 expression at 0.2 uM incubated for 24 hrs by flow cytometry (reference value: 41.2%); assay type: functional
T-cell line [24] = experiment: Effect on anti-CD3/anti-CD28 antibody-induced cell activation in human T cells assessed as effect on CD69 expression at 1 uM incubated for 24 hrs by flow cytometry (reference value: 41.2%); assay type: functional
T-cell line [25] = experiment: Effect on anti-CD3/anti-CD28 antibody-induced cell activation in human T cells assessed as effect on CD69 expression at 5 uM incubated for 24 hrs by flow cytometry (reference value: 41.2%); assay type: functional

Work on `C[N+]12CCC[C@]34CC[C@@]5(Nc6ccccc6[C@]5(CC1)[C@H]32)[C@H](C(=O)[O-])C4` (some centres undefined) yielded an IC50 (T-cell line [1]) of 21.6 µM.

Compound `CC(=O)O[C@H]1C(=O)[C@@]2(C)[C@H]([C@H](OC(=O)c3ccccc3)[C@]3(O)C[C@H](OC(=O)[C@H](O)[C@@H](NC(=O)c4ccccc4)c4ccccc4)C(C)=C1C3(C)C)[C@]1(OC(C)=O)CO[C@@H]1C[C@@H]2O` [PACLITAXEL] has an Activity (T-cell line [2]) of 16.9%.

For `C=CC[C@@H]1/C=C(\C)C[C@H](C)C[C@H](OC)[C@H]2O[C@@](O)(C(=O)C(=O)N3CCCC[C@H]3C(=O)O[C@H](/C(C)=C/[C@@H]3CC[C@@H](O)[C@H](OC)C3)[C@H](C)[C@@H](O)CC1=O)[C@H](C)C[C@@H]2OC` [TACROLIMUS ANHYDROUS], the Activity (T-cell line [3]) was 6.8% and the Activity (T-cell line [4]) was 13.1%.

Work on `O=C1[C@H]2CN3CCC[C@]45CC[C@@]6(Nc7ccccc7[C@@]26[C@@H]34)[C@@]1(O)C5` yielded an IC50 (T-cell line [1]) of 25.4 µM.

With `COC(=O)N1c2c(OC)cccc2[C@@]23[C@H]4CN5CCC[C@@](CC[C@]12C(=O)O)(CC4=O)[C@H]53` the IC50 (T-cell line [1]) was 27.8 µM.

Compound `CC[C@]12CCCn3ccc(c31)-c1ccccc1NC(=O)CC2` [RHAZINILAM] has an Activity (T-cell line [5]) of 70.3%, an Activity (T-cell line [6]) of 68.8% and an IC50 (T-cell line [1]) of 1 µM. The IC50 (T-cell line [7]) was 1.1 µM, the Activity (T-cell line [8]) was “Non-Toxic” and the Activity (PBMC) was “Non-Toxic”. For the same compound, the Activity (T-cell line [9]) was “inactive”, the Activity (T-cell line [10]) was “inactive” and the Activity (T-cell line [11]) was 66.5%. It also gave an Activity (T-cell line [12]) of 16.8%, an Activity (T-cell line [13]) of 16.7% and an Activity (T-cell line [14]) of 57.4%. For the same compound, the Activity (T-cell line [15]) was 19.7%, the Activity (T-cell line [16]) was 22.9% and the Activity (T-cell line [17]) was 42.1%. The Activity (T-cell line [18]) was 17.6%, the Activity (T-cell line [19]) was 40.3% and the inhibition (T-cell line [20]) was “Active”. The inhibition (T-cell line [21]) was “Active”, the Activity (T-cell line [22]) was 69.3% and the Activity (T-cell line [23]) was 41.1%. For the same compound, the Activity (T-cell line [24]) was 42.4% and the Activity (T-cell line [25]) was 41.6%.
